23 molecules from PubChem BioAssay AID652287 (Sanford-Burnham Center for Chemical Genomics, 2013) can be followed below.

Several values for one entry are separate records, joined by “and”; a condition that tells them apart may be missing. Equal entries are not always repeated. Activity calls are given as the source filed them.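 The calls were made as follows: active = compounds with IC50 of 20 µM or lower; inactive = the rest.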

Sequence of Fatty acid synthase (Homo sapiens) (P49327 whole entry, looked up, the tested form may be a part): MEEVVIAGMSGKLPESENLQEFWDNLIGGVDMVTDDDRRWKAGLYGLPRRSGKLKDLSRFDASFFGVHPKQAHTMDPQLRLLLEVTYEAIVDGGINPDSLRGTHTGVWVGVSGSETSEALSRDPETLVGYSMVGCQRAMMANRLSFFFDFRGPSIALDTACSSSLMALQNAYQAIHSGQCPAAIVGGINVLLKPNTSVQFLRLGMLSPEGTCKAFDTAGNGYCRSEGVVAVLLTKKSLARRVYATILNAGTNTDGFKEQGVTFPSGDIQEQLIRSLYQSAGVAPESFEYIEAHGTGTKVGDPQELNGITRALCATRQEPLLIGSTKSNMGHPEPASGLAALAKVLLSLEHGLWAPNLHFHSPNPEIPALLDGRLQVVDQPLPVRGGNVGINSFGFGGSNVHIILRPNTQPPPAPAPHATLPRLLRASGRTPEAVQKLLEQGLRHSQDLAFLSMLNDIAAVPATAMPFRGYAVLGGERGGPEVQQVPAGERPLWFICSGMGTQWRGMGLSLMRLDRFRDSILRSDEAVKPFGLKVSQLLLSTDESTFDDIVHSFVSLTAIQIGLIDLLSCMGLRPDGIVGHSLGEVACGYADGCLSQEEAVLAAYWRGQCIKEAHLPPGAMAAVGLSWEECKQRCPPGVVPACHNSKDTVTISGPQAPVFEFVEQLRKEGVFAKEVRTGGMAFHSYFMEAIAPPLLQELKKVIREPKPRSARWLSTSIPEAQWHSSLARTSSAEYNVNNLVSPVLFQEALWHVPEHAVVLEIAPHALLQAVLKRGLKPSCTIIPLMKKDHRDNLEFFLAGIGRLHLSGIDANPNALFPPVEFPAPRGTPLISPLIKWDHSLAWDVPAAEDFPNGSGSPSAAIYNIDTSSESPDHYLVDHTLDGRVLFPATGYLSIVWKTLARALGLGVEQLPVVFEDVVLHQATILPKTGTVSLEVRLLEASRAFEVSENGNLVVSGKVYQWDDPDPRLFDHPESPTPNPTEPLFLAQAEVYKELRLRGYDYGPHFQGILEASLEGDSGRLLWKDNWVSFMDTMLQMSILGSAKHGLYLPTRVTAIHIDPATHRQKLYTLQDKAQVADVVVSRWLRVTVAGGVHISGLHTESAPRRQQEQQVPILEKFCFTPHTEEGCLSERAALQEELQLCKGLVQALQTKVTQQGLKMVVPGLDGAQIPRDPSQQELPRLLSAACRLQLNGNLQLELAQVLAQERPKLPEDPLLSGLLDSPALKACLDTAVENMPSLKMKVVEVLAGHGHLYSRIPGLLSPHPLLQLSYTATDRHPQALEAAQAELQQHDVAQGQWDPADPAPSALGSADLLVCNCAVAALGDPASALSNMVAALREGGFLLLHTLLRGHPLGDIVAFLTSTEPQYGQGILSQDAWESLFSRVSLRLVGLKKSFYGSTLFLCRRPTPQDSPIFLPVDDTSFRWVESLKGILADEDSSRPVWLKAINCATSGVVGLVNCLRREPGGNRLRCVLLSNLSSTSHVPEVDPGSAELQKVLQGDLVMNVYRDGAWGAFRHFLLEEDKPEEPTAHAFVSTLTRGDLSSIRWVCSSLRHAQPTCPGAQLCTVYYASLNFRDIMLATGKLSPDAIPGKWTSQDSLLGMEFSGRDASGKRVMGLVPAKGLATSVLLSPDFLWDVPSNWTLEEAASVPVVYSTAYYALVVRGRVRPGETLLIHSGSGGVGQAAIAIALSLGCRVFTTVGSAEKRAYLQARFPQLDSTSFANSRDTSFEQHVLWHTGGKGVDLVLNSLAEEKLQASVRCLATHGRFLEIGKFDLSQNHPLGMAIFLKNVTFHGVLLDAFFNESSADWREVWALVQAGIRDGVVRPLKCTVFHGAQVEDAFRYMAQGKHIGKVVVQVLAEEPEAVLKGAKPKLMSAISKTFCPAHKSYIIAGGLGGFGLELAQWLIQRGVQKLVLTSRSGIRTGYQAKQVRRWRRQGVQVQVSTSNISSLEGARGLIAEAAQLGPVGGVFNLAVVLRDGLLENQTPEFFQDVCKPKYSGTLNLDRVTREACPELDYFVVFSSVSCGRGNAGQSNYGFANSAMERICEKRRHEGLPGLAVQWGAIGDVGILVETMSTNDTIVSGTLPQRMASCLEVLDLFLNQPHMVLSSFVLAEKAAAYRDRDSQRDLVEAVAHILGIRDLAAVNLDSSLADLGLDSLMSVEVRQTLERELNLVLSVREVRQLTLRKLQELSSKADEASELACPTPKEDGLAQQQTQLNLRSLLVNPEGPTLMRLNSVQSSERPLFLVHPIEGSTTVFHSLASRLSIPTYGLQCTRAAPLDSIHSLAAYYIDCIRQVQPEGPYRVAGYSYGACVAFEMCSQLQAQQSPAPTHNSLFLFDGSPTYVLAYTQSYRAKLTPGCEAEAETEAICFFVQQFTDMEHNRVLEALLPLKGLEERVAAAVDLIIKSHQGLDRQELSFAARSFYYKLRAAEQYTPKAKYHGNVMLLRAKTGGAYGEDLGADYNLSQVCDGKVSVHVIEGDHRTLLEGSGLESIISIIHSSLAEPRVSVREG

The test addresses Fatty acid synthase (Homo sapiens) (UniProt P49327). As to the kind of experiment: FAS thioesterase domain inhibitors, SAR follow-up, biochemical, endpoint fluorescence, OMFH substrate, round 2, powder samples (AID 652287). The following applies: recombinant FAS-TE, OMFH fluorogenic substrate. Put shortly:
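Assay system: fatty acid synthase thioesterase domain (FAS-TE) enzyme; input: 0.9 µM FAS-TE enzyme, final; incubation: enzyme reaction 60 min at room temperature; technique: fluorescence endpoint, Ex 480 nm, Em 540 nm; control set: wells without enzyme as low control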
`CC(C)CC(=O)Nc1nc(-c2ccc(S(=O)(=O)N3CCCC3)cc2)cs1`: the IC50 – broadly, the point on the concentration scale where inhibition reaches its midpoint – is 1640 nM.

Take `CN(Cc1ccc(C(C)(C)C)cc1)C(=O)Cc1ccc(S(=O)(=O)N2CCOCC2)s1`: the IC50 is 343 nM.

In the case of `CCCCCC(=O)Nc1nc(-c2ccc(S(=O)(=O)N3CCCCC3C)cc2)cs1` (stereo not drawn), the IC50 is 580 nM.

On to `CCC(CC)C(=O)Nc1nc(-c2ccc(S(=O)(=O)N(CC)CC)cc2)cs1`, for which the IC50 was 328 nM.

For the molecule `CCCCCCC(=O)Nc1nc(-c2ccc(S(=O)(=O)N3CCCC3)cc2)cs1`, the IC50 is 846 nM.

With `CC1CCN(S(=O)(=O)c2ccc(-c3csc(NC(=O)C(C)C)n3)cc2)CC1`, the IC50 was 511 nM.

`CCC(CC)C(=O)Nc1nc(-c2ccc(S(=O)(=O)N3CCC(C)CC3)cc2)cs1`: the IC50 was 1830 nM.

On to `CC(C)CC(=O)Nc1nc(-c2ccc(S(=O)(=O)N3CCC(C)CC3)cc2)cs1`, for which the IC50 entry is “inactive”.

As for `CCCCCCC(=O)Nc1nc(-c2ccc(S(=O)(=O)N3CCCCC3C)cc2)cs1` (stereo not drawn), the IC50 is 4320 nM.

Regarding `CCC(C)C(=O)Nc1nc(-c2ccc(S(=O)(=O)N3CCC(C)CC3)cc2)cs1` (stereo not drawn), the IC50 is 409 nM.

Turning to `CCC(C)C(=O)Nc1nc(-c2ccc(S(=O)(=O)N(CC)CC)cc2)cs1` (stereo not drawn), the IC50 is 1130 nM and 154 nM.

Take `CCCCCCC(=O)Nc1nc(-c2ccc(S(=O)(=O)N(CC)CC)cc2)cs1`: the IC50 was 1390 nM.

As to `Cn1c(SCC(=O)Nc2ncc(C(F)(F)F)cc2Cl)nnc1-c1ccc(Cl)cc1`, the IC50 was 686 nM.

Regarding `CCC(C)C(=O)Nc1nc(-c2ccc(S(=O)(=O)N3CCCCC3C)cc2)cs1` (stereo not drawn), the IC50 was 285 nM.

Regarding `CCCCCCC(=O)Nc1nc(-c2ccc(S(=O)(=O)N3CCC(C)CC3)cc2)cs1`, the IC50 is 4470 nM.

For `CCC(CC)C(=O)Nc1nc(-c2ccc(S(=O)(=O)N3CCCC3)cc2)cs1`, the IC50 was 257 nM.

`CCCCCCCCCCC[C@H](C[C@@H]1OC(=O)[C@H]1CCCCCC)OC(=O)[C@@H](NC=O)C(C)C`: the IC50 is 107 nM.

Consider `CCCCC(=O)Nc1nc(-c2ccc(S(=O)(=O)N3CCCCC3C)cc2)cs1` (stereo not drawn), for which the IC50 was 382 nM.

Turning to `CCC(C)C(=O)Nc1nc(-c2ccc(S(=O)(=O)N3CCCC3)cc2)cs1` (stereo not drawn), the IC50 is 145 nM.

Take `CCCCCC(=O)Nc1nc(-c2ccc(S(=O)(=O)N3CCC(C)CC3)cc2)cs1`: the IC50 was 745 nM.

Take `CCCCCC(=O)Nc1nc(-c2ccc(S(=O)(=O)N3CCCC3)cc2)cs1`: the half-maximal inhibitory concentration (IC50) was 141 nM.

Turning to `CCCCCC(=O)Nc1nc(-c2ccc(S(=O)(=O)N(CC)CC)cc2)cs1`, the IC50 was 196 nM.

`CCCCC(=O)Nc1nc(-c2ccc(S(=O)(=O)N3CCOCC3)cc2)cs1`: the 50% inhibitory concentration (IC50) is 204 nM.
